Measured values from ChEMBL document CHEMBL1154419, “Pharmacodynamic effects of telavancin against methicillin-resistant and methicillin-susceptible Staphylococcus aureus strains in the presence of human albumin or serum and in an in vitro kinetic model” (Antimicrob Agents Chemother, 2007).
In brackets after ≈: the same amount, converted by molar mass. Activity calls are given as the source filed them. No cut-off for these calls is given here.

Key:
[1] = test system: Staphylococcus aureus; test: Antibacterial activity against methicillin-susceptible Staphylococcus aureus ATCC 13709 assessed as change in bacterial burden at 5 mg/liter after 8 hrs; assay type: functional
[2] = test system: Staphylococcus aureus; test: Antibacterial activity against methicillin-susceptible Staphylococcus aureus ATCC 13709 assessed as change in bacterial burden at 2.5 mg/liter after 2 hrs; assay type: functional
[3] = test system: Staphylococcus aureus; test: Antibacterial activity against methicillin-susceptible Staphylococcus aureus ATCC 13709 assessed as bacterial regrowth at 40 mg/liter Cmax; assay type: functional, organism-based
[4] = test system: Staphylococcus aureus; test: Antibacterial activity against methicillin-resistant Staphylococcus aureus ATCC 33591 assessed as change in bacterial burden at 5 mg/liter after 4 hrs; assay type: functional
How it was run: (§1)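 In vitro kinetic model: spinner flask with 0.45-μm filter and prefilter, stirred, M-H broth at 37°C, starting inoculum approx. 5 × 10⁵ CFU/ml. Single initial drug dose of 1.0 to 40 mg/liter, with flow set to give a half-life of approx. 8 h. Viable counts at 0, 2, 4, 6, 8, 12 and 24 h. Duplicate runs per strain and concentration.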

[5] = test system: Staphylococcus aureus; test: Antibacterial activity against methicillin-resistant Staphylococcus aureus ATCC 33591 assessed as change in bacterial burden at 2.5 mg/liter after 6 hrs; assay type: functional; how it was run: as §1
[6] = test system: Staphylococcus aureus; test: Antibacterial activity against methicillin-resistant Staphylococcus aureus ATCC 33591 assessed as change in bacterial burden at 40 mg/liter after 4 hrs; assay type: functional; how it was run: as §1
[7] = Half life in in vitro kinetic model containing Mueller-Hinton broth and bacteria; assay type: physicochemical; conditions: in vitro kinetic model with bacteria
How it was run: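 Drug levels in kinetic-model samples measured by agar-well diffusion bioassay with Bacillus stearothermophilus ATCC 3032: 24 h prediffusion at 22°C, then overnight at 55°C; samples and standards in triplicate; detection limit 1 mg/liter.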

[8] = Cmax in human serum at 7.5 mg/kg; assay type: ADME, organism-based; design: dose 7.5 mg/kg
[9] = test system: Staphylococcus aureus; test: Antibacterial activity against methicillin-susceptible Staphylococcus aureus ATCC 13709 after 18 to 24 hrs by macrodilution technique; assay type: functional
How it was run: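 Broth macrodilution per CLSI, run in triplicate on separate occasions. Twofold serial drug dilutions in broth, inoculum approx. 5 × 10⁵ CFU/ml, 37°C for 18 to 24 h. MIC taken as the lowest concentration with no visible growth.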

[10] = test system: Staphylococcus aureus; test: Antibacterial activity against methicillin-susceptible Staphylococcus aureus ATCC 13709 assessed as change in bacterial burden at 1 mg/liter after 2 hrs; assay type: functional
[11] = test system: Staphylococcus aureus; test: Antibacterial activity against methicillin-resistant Staphylococcus aureus ATCC 33591 assessed as change in bacterial burden at 2.5 mg/liter after 4 hrs; assay type: functional; how it was run: as §1
[12] = test system: Staphylococcus aureus; test: Antibacterial activity against methicillin-resistant Staphylococcus aureus ATCC 33591 assessed as change in bacterial burden at 5 mg/liter after 12 hrs; assay type: functional; how it was run: as §1
[13] = test system: Staphylococcus aureus; test: Antibacterial activity against methicillin-resistant Staphylococcus aureus ATCC 33591 assessed as change in bacterial burden at 10 mg/liter after 4 hrs; assay type: functional; how it was run: as §1
[14] = test system: Staphylococcus aureus; test: Antibacterial activity against methicillin-susceptible Staphylococcus aureus ATCC 13709 assessed as change in bacterial burden at 1 mg/liter after 8 hrs; assay type: functional
[15] = test system: Staphylococcus aureus; test: Antibacterial activity against methicillin-susceptible Staphylococcus aureus ATCC 13709 assessed as change in bacterial burden at 1 mg/liter after 4 hrs; assay type: functional

With `CCCCCCCCCCNCCN[C@@]1(C)C[C@H](O[C@H]2[C@H](Oc3c4cc5cc3Oc3ccc(cc3Cl)[C@@H](O)[C@@H](NC(=O)[C@@H](CC(C)C)NC)C(=O)N[C@@H](CC(N)=O)C(=O)N[C@H]5C(=O)N[C@H]3C(=O)N[C@H](C(=O)N[C@H](C(=O)O)c5cc(O)c(CNCP(=O)(O)O)c(O)c5-c5cc3ccc5O)[C@H](O)c3ccc(c(Cl)c3)O4)O[C@H](CO)[C@@H](O)[C@@H]2O)O[C@@H](C)[C@H]1O` [TELAVANCIN] the deltalog10CFU/ml [1] was -4, the deltalog10CFU/ml [2] was -1.1 and the Activity [3] was “Active”. The deltalog10CFU/ml [4] was -2.1, the deltalog10CFU/ml [5] was -2.7 and the deltalog10CFU/ml [6] was -2.7. It also gave a half-life [7] of 8 h, a Cmax [8] of 60 µg/mL and an MIC [9] of 1 µg/mL (≈ 0.57 µM). For the same molecule, the deltalog10CFU/ml [10] was -0.8, the deltalog10CFU/ml [11] was -1.7 and the deltalog10CFU/ml [12] was -4.2. The deltalog10CFU/ml [13] was -2.2, the deltalog10CFU/ml [14] was -2.6 and the deltalog10CFU/ml [15] was -1.3.
